{
  "source": "ChEMBL document CHEMBL4330056",
  "about": "“Synthesis and Cytotoxic and Antiviral Profiling of Pyrrolo- and Furo-Fused 7-Deazapurine Ribonucleosides” (J Med Chem, 2018)",
  "key": {"Influenza A virus": {"test_system": "Influenza A virus", "experiment": "Antiviral activity against Influenza A virus (A/Mexico/4108/2009(H1N1)) infected in MDCK cells assessed as inhibited virus-induced cytopathic effect incubated for 2 days by XTT assay", "format": "functional, organism-based"}, "HL-60": {"test_system": "HL-60", "experiment": "Antiproliferative activity against human HL60 cells after 72 hrs by XTT assay", "format": "functional, cell-based", "settings": "HL-60, 72 h"}, "U2OS": {"test_system": "U2OS", "experiment": "Antiproliferative activity against human U2OS cells after 3 days by MTS assay", "format": "functional, cell-based", "settings": "72 h"}, "A549": {"test_system": "A549", "experiment": "Antiproliferative activity against human A549 cells after 3 days by MTS assay", "format": "functional, cell-based", "settings": "A549, 72 h"}, "CCRF-CEM [1]": {"test_system": "CCRF-CEM", "experiment": "Induction of cell cycle arrest in human CCRF-CEM cells assessed as accumulation at G0/G1 phase at IC50 concentration after 24 hrs by propidium iodide-staining based flow cytometry (reference value: 39.70%)", "format": "functional"}, "Human alphaherpesvirus 1": {"test_system": "Human alphaherpesvirus 1", "experiment": "Antiviral activity against human herpesvirus 1 HF infected in African green monkey Vero cells assessed as inhibited virus-induced cytopathic effect incubated for 3 days by XTT assay", "format": "functional, organism-based"}, "[2]": {"experiment": "Antiproliferative activity against human K562-TAX cells after 3 days by MTS assay", "format": "functional, cell-based", "settings": "72 h"}, "CCRF-CEM [3]": {"test_system": "CCRF-CEM", "experiment": "Antiproliferative activity against human CCRF-CEM cells after 3 days by MTS assay", "format": "functional, cell-based", "settings": "72 h"}, "CCRF-CEM [4]": {"test_system": "CCRF-CEM", "experiment": "Induction of cell cycle arrest in human CCRF-CEM cells assessed as accumulation at subG1 phase at 5 times IC50 concentration after 24 hrs by propidium iodide-staining based flow cytometry (reference value: 3.45%)", "format": "functional"}, "CCRF-CEM [5]": {"test_system": "CCRF-CEM", "experiment": "Induction of cell cycle arrest in human CCRF-CEM cells assessed as accumulation at G2/M phase at 5 times IC50 concentration after 24 hrs by propidium iodide-staining based flow cytometry (reference value: 19.22%)", "format": "functional"}, "MRC5": {"test_system": "MRC5", "experiment": "Antiproliferative activity against human MRC5 cells after 3 days by MTS assay", "settings": "MRC5, 72 h"}, "BJ": {"test_system": "BJ", "experiment": "Antiproliferative activity against human BJ cells after 3 days by MTS assay", "settings": "72 h"}, "CCRF-CEM [6]": {"test_system": "CCRF-CEM", "experiment": "Induction of cell cycle arrest in human CCRF-CEM cells assessed as accumulation at S phase at 5 times IC50 concentration after 24 hrs by propidium iodide-staining based flow cytometry (reference value: 41.08%)", "format": "functional"}, "Adenosine kinase [7]": {"molecular_target": "T1, Adenosine kinase (Homo sapiens, UniProt P55263)", "T1 sequence (P55263 whole entry)": "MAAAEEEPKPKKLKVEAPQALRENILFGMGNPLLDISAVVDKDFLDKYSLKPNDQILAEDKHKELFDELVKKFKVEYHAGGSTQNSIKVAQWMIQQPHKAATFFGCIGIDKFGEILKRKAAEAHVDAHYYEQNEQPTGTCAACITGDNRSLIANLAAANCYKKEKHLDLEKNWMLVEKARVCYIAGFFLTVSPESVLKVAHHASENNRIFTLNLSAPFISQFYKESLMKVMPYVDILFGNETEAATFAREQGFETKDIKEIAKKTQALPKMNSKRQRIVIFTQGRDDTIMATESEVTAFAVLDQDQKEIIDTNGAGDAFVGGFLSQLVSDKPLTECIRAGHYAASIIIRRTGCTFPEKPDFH", "experiment": "Inhibition of recombinant human ADK using [3H]-adenosine as substrate after 20 mins by TLC scanner-based analysis relative to control", "in_short": "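ADK inhibition: 50 μM adenosine substrate with 10 μM test compound and 97 ng enzyme, 20 min at 37 °C.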"}, "CCRF-CEM [8]": {"test_system": "CCRF-CEM", "experiment": "Induction of cell cycle arrest in human CCRF-CEM cells assessed as accumulation at G2/M phase at IC50 concentration after 24 hrs by propidium iodide-staining based flow cytometry (reference value: 19.22%)", "format": "functional"}, "CCRF-CEM [9]": {"test_system": "CCRF-CEM", "experiment": "Inhibition of DNA synthesis in human CCRF-CEM cells assessed as DNA synthesis level at 5 times IC50 concentration after 24 hrs by BrdU incorporation assay (reference value: 43.39%)", "format": "functional", "parameters": "scale not given: the % may be the effect or the level left"}, "CCRF-CEM [10]": {"test_system": "CCRF-CEM", "experiment": "Inhibition of DNA synthesis in human CCRF-CEM cells assessed as DNA synthesis level at IC50 concentration after 24 hrs by BrdU incorporation assay (reference value: 43.39%)", "format": "functional", "parameters": "scale not given: the % may be the effect or the level left"}, "CCRF-CEM [11]": {"test_system": "CCRF-CEM", "experiment": "Inhibition of mitosis in human CCRF-CEM cells assessed Ser10 H3 phosphorylation positive cells at IC50 concentration after 24 hrs by flow cytometry relative to total cell population (reference value: 1.36%)", "format": "functional", "parameters": "scale not given: the % may be the effect or the level left"}, "HCT-116 [12]": {"test_system": "HCT-116", "experiment": "Antiproliferative activity against p53 gene knocked out human HCT116 cells after 3 days by MTS assay", "format": "functional, cell-based", "settings": "HCT-116, 72 h"}, "Hepatitis C virus [13]": {"test_system": "Hepatitis C virus", "experiment": "Antiviral activity against Hepatitis C virus genotype 2a infected in human Huh-luc replicon cells after 3 days by luciferase assay", "format": "functional, organism-based, Hepacivirus hominis", "settings": "subtype 2a, 72 h"}, "CCRF-CEM [14]": {"test_system": "CCRF-CEM", "experiment": "Induction of cell cycle arrest in human CCRF-CEM cells assessed as accumulation at S phase at IC50 concentration after 24 hrs by propidium iodide-staining based flow cytometry (reference value: 41.08%)", "format": "functional"}, "HepG2": {"test_system": "HepG2", "experiment": "Antiproliferative activity against human HepG2 cells after 72 hrs by XTT assay", "format": "functional, cell-based", "settings": "HepG2, 72 h"}, "CCRF-CEM [15]": {"test_system": "CCRF-CEM", "experiment": "Inhibition of RNA synthesis in human CCRF-CEM cells assessed as RNA synthesis level at IC50 concentration after 24 hrs by BrU incorporation assay (reference value: 49.89%)", "format": "functional", "parameters": "scale not given: the % may be the effect or the level left"}, "[16]": {"experiment": "Antiproliferative activity against human CEM-DNR-bulk cells after 3 days by MTS assay", "settings": "72 h"}, "dengue virus type 2": {"test_system": "dengue virus type 2", "experiment": "Antiviral activity against Dengue virus 2 Thailand/16681/84 infected in African green monkey Vero cells assessed as inhibition of virus replication incubated for 3 days by fluorescence microscopy", "format": "functional, organism-based"}, "Coxsackievirus B3": {"test_system": "Coxsackievirus B3", "experiment": "Antiviral activity against Human coxsackie B3 Nancy infected in human HeLa cells assessed as inhibited virus-induced cytopathic effect incubated for 2 days by XTT assay", "format": "functional, organism-based"}, "CCRF-CEM [17]": {"test_system": "CCRF-CEM", "experiment": "Inhibition of RNA synthesis in human CCRF-CEM cells assessed as RNA synthesis level at 5 times IC50 concentration after 24 hrs by BrU incorporation assay (reference value: 49.89%)", "format": "functional", "parameters": "scale not given: the % may be the effect or the level left"}, "CCRF-CEM [18]": {"test_system": "CCRF-CEM", "experiment": "Inhibition of mitosis in human CCRF-CEM cells assessed Ser10 H3 phosphorylation positive cells at 5 times IC50 concentration after 24 hrs by flow cytometry relative to total cell population (reference value: 1.36%)", "format": "functional", "parameters": "scale not given: the % may be the effect or the level left"}, "HCT-116 [19]": {"test_system": "HCT-116", "experiment": "Antiproliferative activity against human HCT116 cells after 3 days by MTS assay", "format": "functional, cell-based", "settings": "HCT-116, 72 h"}, "HeLa S3": {"test_system": "HeLa S3", "experiment": "Antiproliferative activity against human HeLaS3 cells after 72 hrs by XTT assay", "format": "functional, cell-based", "settings": "HeLa S3, 72 h"}, "CCRF-CEM [20]": {"test_system": "CCRF-CEM", "experiment": "Induction of cell cycle arrest in human CCRF-CEM cells assessed as accumulation at subG1 phase at IC50 concentration after 24 hrs by propidium iodide-staining based flow cytometry (reference value: 3.45%)", "format": "functional"}, "Adenosine kinase [21]": {"molecular_target": "T1, Adenosine kinase", "experiment": "Substrate activity at recombinant human ADK assessed as compound phosphorylation at 50 uM after 20 mins in presence of [3H]-adenosine by UPLC", "format": "ADME"}, "Hepatitis C virus [22]": {"test_system": "Hepatitis C virus", "experiment": "Antiviral activity against Hepatitis C virus genotype 1b infected in human Huh-luc replicon cells after 3 days by luciferase assay", "format": "functional, organism-based, Hepacivirus hominis", "settings": "subtype 1b, 72 h"}, "[23]": {"experiment": "Cytotoxicity against human Hep2 cells assessed as reduction in cell viability after 3 days by CellTiter-Glo assay", "format": "cell-based", "settings": "HEp-2 cells"}, "CCRF-CEM [24]": {"test_system": "CCRF-CEM", "experiment": "Induction of cell cycle arrest in human CCRF-CEM cells assessed as accumulation at G0/G1 phase at 5 times IC50 concentration after 24 hrs by propidium iodide-staining based flow cytometry (reference value: 39.70%)", "format": "functional"}, "Human orthopneumovirus": {"test_system": "Human orthopneumovirus", "experiment": "Antiviral activity against Human respiratory syncytial virus A2 infected in Hep2 cells assessed as reduction in virus-induced cytopathic effect incubated for 4 days by CellTiter-Glo viability reagent based assay", "format": "functional, organism-based"}, "K562": {"test_system": "K562", "experiment": "Antiproliferative activity against human K562 cells after 3 days by MTS assay", "format": "functional, cell-based", "settings": "K562, 72 h"}},
  "note": "The source made the active and inactive calls. The calls are words filed in the database; no cut-off is given here.",
  "data": [
    {"smiles": "COc1ncnc2c1c1occc1n2[C@@H]1O[C@H](CO)[C@@H](O)[C@H]1O", "values": [
      {"measurement": "Activity", "setting": "Influenza A virus", "value": "inactive"},
      {"measurement": "IC50", "setting": "HL-60", "value": 700, "unit": "nM"},
      {"measurement": "IC50", "setting": "U2OS", "value": 430, "unit": "nM"},
      {"measurement": "IC50", "setting": "A549", "value": 1930, "unit": "nM"},
      {"measurement": "Activity", "setting": "CCRF-CEM [1]", "value": 41.52, "unit": "%"},
      {"measurement": "Activity", "setting": "Human alphaherpesvirus 1", "value": "inactive"},
      {"measurement": "IC50", "setting": "[2]", "value": 300, "unit": "nM"},
      {"measurement": "IC50", "setting": "CCRF-CEM [3]", "value": 180, "unit": "nM"},
      {"measurement": "Activity", "setting": "CCRF-CEM [4]", "value": 6.82, "unit": "%"},
      {"measurement": "Activity", "setting": "CCRF-CEM [5]", "value": 14.07, "unit": "%"},
      {"measurement": "IC50", "setting": "MRC5", "value": 13400, "unit": "nM"},
      {"measurement": "IC50", "setting": "BJ", "value": 1090, "unit": "nM"},
      {"measurement": "Activity", "setting": "CCRF-CEM [6]", "value": 65.39, "unit": "%"},
      {"measurement": "IC50", "setting": "Adenosine kinase [7]", "value": "> 10000", "unit": "nM"},
      {"measurement": "Activity", "setting": "CCRF-CEM [8]", "value": 16.65, "unit": "%"},
      {"measurement": "Activity", "setting": "CCRF-CEM [9]", "value": 52.74, "unit": "%"},
      {"measurement": "Activity", "setting": "CCRF-CEM [10]", "value": 42.65, "unit": "%"},
      {"measurement": "Activity", "setting": "CCRF-CEM [11]", "value": 0.56, "unit": "%"},
      {"measurement": "IC50", "setting": "HCT-116 [12]", "value": 300, "unit": "nM"},
      {"measurement": "EC50", "setting": "Hepatitis C virus [13]", "value": 290, "unit": "nM"},
      {"measurement": "Activity", "setting": "CCRF-CEM [14]", "value": 41.82, "unit": "%"},
      {"measurement": "IC50", "setting": "HepG2", "value": 2410, "unit": "nM"},
      {"measurement": "Activity", "setting": "CCRF-CEM [15]", "value": 25.36, "unit": "%"},
      {"measurement": "IC50", "setting": "[16]", "value": 3120, "unit": "nM"},
      {"measurement": "Activity", "setting": "dengue virus type 2", "value": "inactive"},
      {"measurement": "Activity", "setting": "Coxsackievirus B3", "value": "inactive"},
      {"measurement": "Activity", "setting": "CCRF-CEM [17]", "value": 4.3, "unit": "%"},
      {"measurement": "Activity", "setting": "CCRF-CEM [18]", "value": 0.58, "unit": "%"},
      {"measurement": "IC50", "setting": "HCT-116 [19]", "value": 280, "unit": "nM"},
      {"measurement": "IC50", "setting": "HeLa S3", "value": 2310, "unit": "nM"},
      {"measurement": "Activity", "setting": "CCRF-CEM [20]", "value": 4.23, "unit": "%"},
      {"measurement": "Activity", "setting": "Adenosine kinase [21]", "value": 35, "unit": "%"},
      {"measurement": "EC50", "setting": "Hepatitis C virus [22]", "value": 380, "unit": "nM"},
      {"measurement": "CC50 at 72 h", "setting": "[23]", "value": "> 44400", "unit": "nM"},
      {"measurement": "Activity", "setting": "CCRF-CEM [24]", "value": 20.54, "unit": "%"},
      {"measurement": "Activity", "setting": "Human orthopneumovirus", "value": "inactive"},
      {"measurement": "IC50", "setting": "K562", "value": 320, "unit": "nM"}
    ]}
  ]
}
